A selection: hits, their analogues and other compounds. The true share with any hit is near 1.3%.
DDE Tn6 FP inh – DD(E)-Tn6 binding inhibition, primary FP screen | 0.21% of 370,000 active | inhibition, % at 8.3 µM | AID 720509 | Fibrin DD(E) TRITC-Tn6 fluorescence polarization displacement | P02675;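 active means inhibition above a per-campaign cutoff: mean of compounds within control limits plus 3 SD, cut at about 15% in these data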
aDG glyco up – increases alpha dystroglycan glycosylation. Pro5-aDG cells, alpha-DG glycosylation AlphaScreen (IIH6); 0% Pro5, 100% B10-LARGE cell signal. 0.22% of 360,000 active. activation, % at 10 µM. AID 624168;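 active means activation of at least 8% versus controls, or a plate z-score of at least 8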;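 further: Pro5 are CHO cells carrying HIG-tagged alpha-DG that lacks glycosylation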
Tn7 DDE FP – disrupts Tn7 cyclic peptide binding to fibrin D-Dimer-E complex; inhibition, % at 8.3 µM; FP displacement of FITC-Tn7 peptide from fibrin DD(E); 0% = median of compound wells per plate; AID 720508; 0.13% of 370,000 active; P02675;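 active means inhibition above the mean of compounds falling within the control limits plus 3 SD of them, cut at about 14% in these data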
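Assay system: human fibrin DD(E). Input: DD(E) 2 µM final. Medium: Tris buffer with calcium and detergent, pH 7.8. Compound dosing: single point at 8.3 µM. Timing: 10 min plus 3 h, room temperature. Technique: fluorescence polarization of the labelled Tn7 tracer. Read-out: percent inhibition. Replicates: singlicate testing.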
NRP1-CendR mod – NRP-1/CendR interaction modulation. O14786. FAM-RPARPAR peptide binding to NRP-1, fluorescence polarization. AID 602438. 0.85% of 360,000 active. inhibition, % at 25 µM;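 active means inhibition or corrected inhibition above about 18%, plus a signal ratio from 0.5 to 1.5, limit read from the data, passing the limit was not always enough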
Target sequence (O14786 whole entry, looked up): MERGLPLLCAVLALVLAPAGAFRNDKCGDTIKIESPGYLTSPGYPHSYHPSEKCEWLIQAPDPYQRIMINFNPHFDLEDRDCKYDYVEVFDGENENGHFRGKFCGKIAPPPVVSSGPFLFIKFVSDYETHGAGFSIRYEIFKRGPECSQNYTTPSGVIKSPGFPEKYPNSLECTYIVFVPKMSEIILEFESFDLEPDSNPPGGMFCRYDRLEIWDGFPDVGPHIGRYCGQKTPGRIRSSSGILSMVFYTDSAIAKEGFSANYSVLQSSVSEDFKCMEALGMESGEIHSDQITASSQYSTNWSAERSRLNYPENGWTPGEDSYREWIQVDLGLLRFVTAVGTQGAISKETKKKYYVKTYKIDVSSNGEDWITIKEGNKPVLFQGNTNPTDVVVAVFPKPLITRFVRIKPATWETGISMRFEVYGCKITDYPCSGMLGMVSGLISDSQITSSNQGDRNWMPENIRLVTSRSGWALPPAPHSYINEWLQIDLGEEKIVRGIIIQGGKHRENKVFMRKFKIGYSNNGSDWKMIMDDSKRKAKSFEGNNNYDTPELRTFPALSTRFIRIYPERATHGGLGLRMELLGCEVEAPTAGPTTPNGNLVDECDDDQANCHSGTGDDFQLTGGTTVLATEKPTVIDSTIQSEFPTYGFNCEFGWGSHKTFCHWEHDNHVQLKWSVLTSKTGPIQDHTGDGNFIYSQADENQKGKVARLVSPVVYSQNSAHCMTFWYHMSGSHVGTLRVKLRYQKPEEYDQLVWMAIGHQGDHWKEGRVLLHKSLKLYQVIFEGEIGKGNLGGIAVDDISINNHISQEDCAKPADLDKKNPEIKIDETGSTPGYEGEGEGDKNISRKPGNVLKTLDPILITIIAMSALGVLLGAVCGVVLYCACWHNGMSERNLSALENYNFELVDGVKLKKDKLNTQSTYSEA
Large screens that a line does not name were inactive.

CCCCC(=O)N(Cc1ccccc1)c1ccccc1C(=O)Nc1cc(OC)ccc1OC	none (no result: aDG glyco up, NRP1-CendR mod)
CC(=O)Nc1ccc(N/C=C2/CCCC2=O)cc1	none
CN1Cc2c(N)cccc2C(c2ccccc2)C1 (configuration not stated)	NRP1-CendR mod 30
CC(C)(C)OC(=O)N1O[C@H]2CC1[C@@H]1[C@@H]2N=NN1CCc1ccncc1	NRP1-CendR mod 22.9
CCNCc1nc2cc(OC)c(OC)cc2c(=O)[nH]1	NRP1-CendR mod 28
CC1=C(C(=O)N2CCCCCC2)CC(CC(=O)NCCN2CCOCC2)C(=O)N1CCC1=CCCCC1 (configuration not stated)	none
C[C@H]1[C@@H](OC(=O)N2CCCC2)CC[C@@]23CCCN2C(=O)CCC[C@@H]13	none (no result: aDG glyco up, NRP1-CendR mod)
O=C(Nc1ccc(N2C(=O)[C@@H]3[C@H](C2=O)[C@@H]2C=C[C@H]3C2)c(Cl)c1)c1ccccn1	none (no result: aDG glyco up, NRP1-CendR mod)
O=C(Nc1ccc(F)cc1)c1ccc(S(=O)(=O)N2CCOCC2)o1	NRP1-CendR mod 25
CCC1(c2ccc(F)cc2)NC(=O)N(CC(=O)Nc2cccnc2Cl)C1=O (configuration not stated)	none
NC(=O)[C@H]1CC2(CC(c3cccc(NC(=O)CC(c4ccccc4)c4ccccc4)c3)=NO2)CN1C(=O)C(c1ccccc1)c1ccccc1 (some centres not stated)	NRP1-CendR mod 30
O=C(NCc1ccco1)O[C@@H]1CC[C@@]23CCCN2C(=O)CCC[C@H]3C1	none (no result: aDG glyco up, NRP1-CendR mod)
CN1CCN(C(=O)/C=C/c2cccc(Cl)c2)CC1	NRP1-CendR mod 25
O=C(CN1CCN(Cc2ccc3c(c2)OCO3)CC1)N1CCc2[nH]c3ccc(F)cc3c2C1	NRP1-CendR mod 34
CCc1ccc(-c2ccc3nnc(SCC(N)=O)n3n2)cc1	NRP1-CendR mod 24
COC(=O)C1=C(CS(=O)(=O)c2cc(OC)ccc2OC)NC(=O)NC1c1ccc(O)c(OC)c1 (configuration not stated)	NRP1-CendR mod 20
Cc1onc(-c2ccc(Cl)cc2Cl)c1-c1csc(COc2ccccc2)n1	NRP1-CendR mod 27
O=C(N1CCC(Cc2ccccc2)CC1)n1ncc(C(O)(c2ccccc2)c2ccccc2)n1	none (no result: aDG glyco up, NRP1-CendR mod)
COCc1nnc(NC(=O)c2c(-c3c(Cl)cccc3Cl)noc2C)s1	NRP1-CendR mod 20
CC(OC(=O)c1cccc(S(=O)(=O)Nc2cccc(C(F)(F)F)c2)c1)C(=O)Nc1ccc2c(c1)OCCO2 (configuration not stated)	NRP1-CendR mod 31
COc1ccc2nc3ccccc3nc2c1N	NRP1-CendR mod 29
Cc1ccc(C(=O)Nc2cccnc2Cl)cc1Cl	none
Cc1ccc(CNc2ncnc3ccc(-c4ccc(CO)o4)cc23)o1	none
CC(=O)c1ccc(NC(=O)C2Cc3ccccc3CN2C(=O)c2ccccc2)cc1 (configuration not stated)	none
CC(C)[C@H](NC(=O)c1c(F)cccc1F)C(=O)OCC(=O)NNC(=O)c1ccccc1	NRP1-CendR mod 21
COc1cc(OC)cc(C(=O)N[C@H](C(=O)NC2CCCc3ccccc32)C(C)C)c1 (some centres not stated)	NRP1-CendR mod 27.1
Cc1ccc2[nH]c(=O)c(CN(CCCN(C)C)C(=S)NCCc3ccccc3)cc2c1	none
Cc1ccc(-c2csc3nc4ccc(C(=O)NCCO)cc4c(=O)n23)cc1	none
Cc1cccc(-n2ncc3c2CCCC3NC(=O)CCN2CCCCO2)c1C (configuration not stated)	NRP1-CendR mod 23
COc1ccc(CNC(=O)O[C@H]2CC[C@@]34CCCN3C(=O)CCC[C@H]4[C@H]2C)cc1	none (no result: aDG glyco up, NRP1-CendR mod)
COC(=O)c1cc2ccc(OC)c(OC)c2c(=O)s1	NRP1-CendR mod 27.4
CN1CCC(N[C@@H](Cc2c[nH]c3ccccc23)C(=O)NCCCc2ccccc2)(C(=O)NCCc2c[nH]c3ccccc23)CC1	none (no result: aDG glyco up, NRP1-CendR mod)
O=C(Nc1ccccc1Br)C1CC(=O)N(c2ccc3c4c(cccc24)CC3)C1 (configuration not stated)	NRP1-CendR mod 38
Cn1c(=O)c2[nH]c(SCCN3CCCCC3)nc2n(C)c1=S	NRP1-CendR mod 20
O=S(=O)(NCc1csc(-c2cccs2)n1)c1ccc(Cl)cc1	none
COc1ccc(-c2c(-c3ccccc3OC)oc3ccccc23)cn1	NRP1-CendR mod 27
O=C(COc1ccccc1)Nc1ccc(-c2ccc(N3CCOCC3)nn2)cc1	NRP1-CendR mod 22
Cc1cc2c(nc1C)CCCN2S(=O)(=O)c1ccc(C(F)(F)F)cc1	none (no result: aDG glyco up, NRP1-CendR mod)
Cc1cnc(CN(C)C(=O)C2CCC(=O)N(CCc3ccc(Cl)cc3)C2)[nH]1 (configuration not stated)	none
CCCn1c(C)cc(C(=O)CSc2nc3nc(C)cc(C)n3n2)c1C	NRP1-CendR mod 32.6
Cc1sc2ncn(CC(=O)NCCCC(=O)N3CCC(C(N)=O)CC3)c(=O)c2c1C	none
N#CC1(c2ccccc2)CCCN1C(=O)c1ccccc1Cl (configuration not stated)	NRP1-CendR mod 26
O=C(Nc1ccccc1N1CCOCC1)c1ccc(N2CCCC2=O)cc1	NRP1-CendR mod 25.4
Cc1ccsc1C(=O)OCC(=O)NC1CCCC1	NRP1-CendR mod 21.2
N[C@@H](Cc1ccc(O)cc1)c1nnc([C@H](CO)NC(=O)C2CCNCC2)o1	NRP1-CendR mod 22
Cc1ccc2c(c1)c1nnc(SCC(=O)N3CCCc4ccccc43)nc1n2CC(=O)O	NRP1-CendR mod 24
COc1cccc(/C(O)=C2/C(=O)C(=O)N(CCN(C)C)C2c2ccc(Br)cc2)c1 (configuration not stated)	NRP1-CendR mod 20.3
CC(C)C[C@H](NC(=O)c1[nH]cnc1C(=O)N[C@@H](Cc1ccccc1)C(=O)OCc1ccccc1)C(=O)OCc1ccccc1	NRP1-CendR mod 20
CC(C)[C@H](NC(=O)c1ccccc1)C(=O)OCC(=O)c1ccccc1F	none
Cc1nc2sc(C(c3ccco3)N3CCC(C)CC3)c(O)n2n1 (configuration not stated)	none
CCC(C)(C)C(=O)N1CCC(C(=O)NC2CCCc3ccccc32)CC1 (configuration not stated)	none (no result: aDG glyco up, NRP1-CendR mod)
COC(=O)c1ccc(C)c(NC(=O)Cc2coc3cc(OC)ccc23)c1	NRP1-CendR mod 32
CCc1nc2ccc(C(=O)N(CC)CCN(C)C)cn2c1N(CC)C(=O)NCCc1ccccc1	none
Cn1c(COc2ccccc2)nnc1SCc1nc2ccccc2[nH]1	none
Cc1ccc(C(=O)Nc2ccccc2C(=O)Nc2ccccn2)cc1Cl	NRP1-CendR mod 27.7
O=C1C(Cl)=C(NCc2cccnc2)C(=O)c2ccccc21	aDG glyco up 2.9
CC(C)(C)C1CCC(=NNC(=O)c2ccco2)CC1 (configuration not stated)	none
COc1ccc(/C=N/N2CCOCC2)cc1COc1ccc(Cl)cc1	none
Brc1ccc(-c2nnc3c4ccccc4nc(N4CCOCC4)n23)cc1	none
N#CC1(c2ccccc2)CCCN1C(=O)c1ccc(Br)cc1 (configuration not stated)	none
COC(=O)c1cc2c(c3c4ccccc4n(S(=O)(=O)c4ccccc4)c13)C(=O)N(Cc1ccco1)C2	none (no result: aDG glyco up, NRP1-CendR mod)
CC(C)C[C@H](NC(=O)OC(C)(C)C)c1nnc(SCc2cccc(F)c2)o1	NRP1-CendR mod 44.2
Cc1ccc(C)c(C(=O)Cn2ncc(Cl)c(Cl)c2=O)c1	NRP1-CendR mod 20

High-throughput results: PubChem, several laboratories
